From publication PMC11617404 (iScience, 2024)
Blank lines part the entries; values can stand above or below the compound they belong to.

Experiments:
HepG2 cells [1] = test: ECAR and OCR during glycolytic stress test; format: cell-based, human; conditions: 1 h glucose starvation, 10 mM glucose, 10 μM oligomycin, 100 mM 2-DG
In short: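 HepG2 cells in Seahorse plates were transfected the next day with the sensor or its null variant. At 24 h they were glucose-starved for 1 h in XF DMEM (pH 7.4, 2 mM glutamine, no glucose, no phenol red) in a CO2-depleted incubator, and the medium was renewed. Additions: 10 mM glucose, 10 μM oligomycin, then 100 mM 2-DG in two 50 mM steps. OCR (pmol O2/min) was normalized to cell number by BCA protein assay; n = 3.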

HYlight [2] = target: T1, HYlight (Bacillus subtilis, UniProt O32253); test: Titration of purified HYlight with oligomycin or 2-DG; format: binding; conditions: increasing concentrations, Figure S1E
T1 sequence (O32253 96-340, other chains not shown): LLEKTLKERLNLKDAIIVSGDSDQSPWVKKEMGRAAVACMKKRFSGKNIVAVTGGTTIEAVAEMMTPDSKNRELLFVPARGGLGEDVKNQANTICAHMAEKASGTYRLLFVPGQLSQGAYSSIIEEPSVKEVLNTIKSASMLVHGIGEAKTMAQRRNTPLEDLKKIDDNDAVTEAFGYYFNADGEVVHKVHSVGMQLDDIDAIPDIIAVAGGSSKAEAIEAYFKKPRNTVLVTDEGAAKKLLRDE

HepG2 cells [3] = test: Gluconeogenesis induction with FBP1 or PFK inhibition, HYlight imaging; format: cell-based, human
In short: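 HepG2 cells were kept in DMEM Glutamax with 25 mM lactate and 0.65 mM pyruvate. After transfection, 50 μM dexamethasone and 100 nM glucagon were added; normal medium served as comparison. The PFK inhibitor (20 μM) was given 24 h before the assay, and the FBP1 inhibitor (20 μM) acutely. After 1 h glucose starvation, cells were imaged with dexamethasone and glucagon (60 min each), FBP1 inhibitor (30 min), then 15 mM glucose (25 min). Read-out was 488/405 nm ratio; n ≥ 3, 50 cells each.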

HYlight [4] = target: T1, HYlight; test: Titration of purified recombinant HYlight, excitation ratio F500/F400; format: binding; conditions: for maximum fluorescence ratio: purified HYlight, titration from low μM to mM range, Figure 5C; for average fluorescence ratio: 1 μM FBP, Figure 6D; for maximum ratiometric value (fluorescence ratio): Figure 6A; for fluorescence ratio (maximum): Figure 7A
In short: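 Purified sensor (200 nM) was scanned at excitation 350–520 nm, emission 560 nm, 25°C, with ratio F500/F400. For ionic strength, protein in TBS (0 mM NaCl, 50 mM Tris-HCl pH 7.6) was titrated with FBP and NaCl 0–150 mM. The buffer series compared 25 mM MES/CHES/HEPES, PBS and Britton-Robinson pH 8, pH-adjusted with NaOH; n = 3.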

HYlight [5] = target: T1, HYlight; test: Dihydroxyacetone phosphate competition assay on purified HYlight; format: binding; conditions: purified HYlight in the presence of 100 μM FBP, Figure 5D
In short: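 Protein was IPTG-induced (0.5 mM, overnight, 30°C), purified by Ni2+ affinity and size exclusion, and used at 200 nM. DHAP was titrated with or without 100 μM FBP, and with or without cytosolic ionic strength (140 mM K+, 12 mM Na+) plus a metabolic mix. Excitation was scanned 350–520 nm with emission at 560 nm, 25°C. Ratio R = F500/F400, ΔR/R0 = (Rt−Rt=0)/Rt=0; n = 3.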

[6] = tested on: primary mouse hepatocytes; test: Hypoxia induction assay; format: cell-based; conditions: 1 mM overnight, 1 h starvation
In short: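 Transfected primary mouse hepatocytes received 1 mM DMOG 24 h before and during the assay, with DMSO as blank. After 1 h glucose starvation they were given 20 mM glucose (35 min), a further 20 mM glucose (10 min), then 100 mM 2-DG (10 min), with the 488/405 nm ratio recorded.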

HepG2 cells [7] = test: Hypoxia induction assay; format: cell-based, human; conditions: 1 mM overnight, 1 h starvation
In short: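 Transfected HepG2 cells received 1 mM DMOG 24 h before the assay, kept throughout, with DMSO as blank. After 1 h glucose starvation, cells were imaged for 30 min after 10 mM glucose, following the 488/405 nm ratio. n ≥ 5, 50 cells per replicate.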

HYlight [8] = target: T1, HYlight; test: Metal binding assay on purified HYlight; conditions: 150 mM NaCl or KCl, 0.1 mM EDTA
PFK-1 = PFK-1 toward FBP; ref BRENDA:EC2.7.1.11; Zheng and Kemp[47]; cited from earlier work
aldolase = conditions: cited from earlier work
HepG2 cells [9] = test: FBP added to the media of non-permeabilized HepG2 cells expressing HYlight; format: cell-based, human; conditions: intact HepG2 cells, increasing FBP in the media, no saponin
FBPase-1 = FBPase-1 for FBP, gluconeogenic conditions; cited from earlier work
[10] = FBP quantification with HYlight in primary mouse hepatocytes; format: cell-based
In short: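 Hepatocytes were transfected with HYlight plasmid 2 h after seeding; medium was replaced 12 h later. Cells were glucose-starved 1 h in glucose-free Seahorse XF DMEM (pH 7.4, 2 mM glutamine), then given 10 mM glucose. Confocal 488/405 ratios were normalized to post-2-DG values and read against an in vitro FBP curve (ΔR/R10) mimicking ionic strength and metabolic competition. n = 3, ≥50 cells each.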

HYlight [11] = target: T1, HYlight; conditions: cited from earlier work
HLE cells = test: Glycolytic stress test, HYlight confocal imaging in HLE cells; format: cell-based, human; conditions: after the addition of 10 mM glucose
In short: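 Transfected HLE cells were glucose-starved for 1 h in XF DMEM pH 7.4 (2 mM glutamine, no glucose) and imaged 10 min. They then received 10 mM glucose for 30 min, 2.5 μM oligomycin for 30 min and 50 mM 2-DG for 30 min. The 488/405 nm ratio was followed over time and min-max normalized.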

[12] = tested on: primary mouse hepatocytes; test: Glucose titration, HYlight confocal imaging in primary mouse hepatocytes; format: cell-based; conditions: 1 h glucose starvation, glucose 0–40 mM added every 10 min
In short: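 Hepatocytes were isolated by two-step collagenase perfusion via the vena cava and cultured in William's medium with 10% FBS and 10 mM HEPES. They were transfected 2 h after seeding, with medium changed at 12 h. After 1 h starvation in glucose-free XF DMEM pH 7.4, cells were imaged 10 min, given glucose in steps every 10 min to 40 mM, then 100 mM 2-DG. The 488/405 nm ratio was recorded; n = 3, ≥50 cells each.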

[13] = tested on: HepG2, HLE, and Huh6 cells; test: Glucose titration, HYlight confocal imaging in hepatoma cell lines; format: cell-based, human
In short: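 Hepatoma lines expressing codon-optimized cytosolic sensor (Lipofectamine, medium changed at 24 h) were glucose-starved for 1 h in XF DMEM pH 7.4 without glucose. They were imaged 10 min, then given increasing glucose every 10 min up to 40 mM, then 50 mM 2-DG. The 488/405 nm confocal ratio was min-max normalized, and the Hill coefficient was taken from ratio versus glucose; n = 3, ≥50 cells each.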

HYlight [14] = target: T1, HYlight; test: Phosphate titration assay on purified HYlight; format: binding
In short: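 Purified sensor (200 nM) or null variant was tested in SEC buffer pH 8 with TBS or PBS. Separately, 200 mM Sorensen's phosphate pH 8 was titrated from the nM to mM range into sensor in 50 mM Tris pH 8, with or without 100 μM FBP, keeping conductivity constant. Excitation was scanned 350–520 nm, emission 560 nm, 25°C; read-out was the F500/F400 ratio change; n = 3.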

direct effect on ratiometric response of purified HYlight (HYlight [2]): do not directly interact with HYlight
Compound: O=CC[C@@H](O)[C@H](O)[C@H](O)CO [2-DG, 2-deoxy-D-glucose]
change of oxygen consumption rate (OCR) (HepG2 cells [1]): increase in the OCR

Compound: O=C(/C=C/c1cccnc1)c1ccncc1 [3PO, (2E)-3-(3-Pyridinyl)-1-(4-pyridinyl)-2-propen-1-one]
decrease in FBP levels after glucose addition (HepG2 cells [3]; 20 μM, 24 h treatment, gluconeogenic media): not observed
FBP levels (HYlight ratio) after glucose addition (HepG2 cells [3]; 20 μM, 24 h treatment, normal media): significant decrease in the FBP levels

Compound: O=S(=O)(Nc1nc2cc(Cl)ccc2o1)c1cc(Cl)ccc1Cl [5-chloro-2-(N-(2,5-dichlorobenzenesulfonamide))-benzoxazole]
FBP level (HYlight ratio) after glucose addition (HepG2 cells [3]; 20 μM inhibitor, gluconeogenic medium, 15 mM glucose): increase of FBP to levels comparable to those seen with standard media

maximum fluorescence ratio (HYlight [4]): 0.75
DHAP concentration at which significant competition was observed (HYlight [5]): above 2.5 mM
Compound: O=C(CO)COP(=O)(O)O [DHAP, dihydroxyacetone phosphate]

Compound: COC(=O)CNC(=O)C(=O)OC [DMOG, dimethyloxalylglycine]
basal fluorescence (HYlight ratio) [6]: significant increase in basal fluorescence
response to glucose (HYlight ratio) [6]: diminished or absent response to glucose
basal fluorescence (HYlight ratio) (HepG2 cells [7]): significant increase in basal fluorescence
response to glucose (HYlight ratio) (HepG2 cells [7]): diminished or absent response to glucose

Compound: O=C(O)CN(CCN(CC(=O)O)CC(=O)O)CC(=O)O [EDTA, ethylenediaminetetraacetic acid]
effect on response and apparent KD value of HYlight for FBP (HYlight [8]): did not alter the response or the apparent KD value

average fluorescence ratio (HYlight [4]; TBS with 0 mM NaCl): 1.87
average fluorescence ratio (HYlight [4]; TBS with 150 mM NaCl): 0.94
maximum ratiometric value (fluorescence ratio) (HYlight [4]; Britton-Robinson phosphate buffer): 1
fluorescence ratio (maximum) (HYlight [4]; CIS (140 mM KCl and 12 mM NaCl)): 3.5
fluorescence ratio (maximum) (HYlight [4]; CIS + metabolic mix solution): 3.5
maximum ratiometric value (fluorescence ratio) (HYlight [4]; MES-CHES-HEPES buffer): ~3
maximum ratiometric value (fluorescence ratio) (HYlight [4]; PBS): 2
maximum fluorescence ratio (HYlight [4]): 2
fluorescence ratio (maximum) (HYlight [4]; working buffer, 125 mM NaCl): 2
entry of FBP from the media into cells (HYlight ratio unchanged) (HepG2 cells [9]): could not cross the membrane
FBP concentration in primary mouse hepatocytes (HYlight) ([10]; after 10 mM glucose): 21 µM
FBP concentration in primary mouse hepatocytes (HYlight) ([10]; before glucose addition): 15 µM
Compound: O=C(COP(=O)(O)O)[C@@H](O)[C@H](O)[C@H](O)COP(=O)(O)O [FBP, fructose 1,6-bisphosphate]
turnover rate (PFK-1): 111 s⁻¹
specificity constant (aldolase; aldolase for FBP): 4.7 mM⁻^1s⁻^1
specificity constant (FBPase-1): 23 mM⁻^1s⁻^1

Compound: [K+] [K^+]
effect on response and apparent KD value of HYlight for FBP (HYlight [8]): did not alter the response or the apparent KD value

Compound: [Na+] [Na^+]
effect on response and apparent KD value of HYlight for FBP (HYlight [8]): did not alter the response or the apparent KD value

Compound: O=P(O)(O)OC[C@H]1O[C@@](CO)(OP(=O)(O)O)[C@@H](O)[C@@H]1O [fructose 2,6-bisphosphate]
binding to HYlight (HYlight [11]): can also bind

Compound: OC[C@H]1OC(O)[C@H](O)[C@@H](O)[C@@H]1O (stereo partly shown) [glucose]
change of oxygen consumption rate (OCR) (HepG2 cells [1]): decrease in oxygen consumption
time to maximum HYlight response (HLE cells): 30 min
glucose concentration after which HYlight changes were detected [12]: 20 mM
glucose concentration needed for HYlight changes ([13]; 1 h glucose starvation, glucose 0–40 mM added every 10 min): 5 mM
hill coefficient of HYlight ratio against glucose concentration ([13]; HLE, HepG2, Huh6 cell lines and primary mouse hepatocytes, Figure 1C): approximately 1

Compound: O=CC(O)COP(=O)(O)O (stereo not shown) [glyceraldehyde 3-phosphate]
turnover rate (aldolase; aldolase toward glyceraldehyde 3-phosphate, ref BRENDA:EC4.1.2.13, Plater et al.[48]): 8.2 s⁻¹

Compound: CC[C@H]1/C=C/C=C/C[C@@H](C)[C@H](O)[C@@](C)(O)C(=O)[C@@H](C)[C@H](O)[C@@H](C)C(=O)[C@@H](C)[C@H](O)[C@@H](C)/C=C/C(=O)O[C@@H]2[C@H](C)[C@H](CC1)O[C@]1(CC[C@H](C)[C@H](C[C@@H](C)O)O1)[C@H]2C [oligomycin, Oligomycin A]
change of oxygen consumption rate (OCR) (HepG2 cells [1]): decrease in oxygen consumption
direct effect on ratiometric response of purified HYlight (HYlight [2]): do not directly interact with HYlight

effect of phosphate titration on fluorescence response (HYlight [14]; in the presence of 100 μM FBP): decrease in fluorescence response
Compound: phosphate
effect of phosphate titration on 500/400 fluorescence ratio (HYlight [14]; in the absence of FBP): increase in the 500/400 fluorescence ratio
